{
  "source": "paper PMC7241432",
  "about": "(ACS infectious diseases, 2019)",
  "key": {"[1]": {"test": "Stability / PYR release in cell-free medium", "assay_type": "physicochemical", "procedure,_shortened": "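PYR measured colorimetrically: cell-free medium (R or nitrite-containing NR medium) mixed 1:1 with 0.01 M ferric nitrate in 0.1 N sulfuric acid and shaken 5–10 min at room temperature. Fe3+–PYR complex read by absorbance at 600 nm. Concentration taken from a linear sodium-PYR standard curve. Free PYR followed over 24 h (R medium) and 48 h (NR medium).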"}, "Mtb [2]": {"test_system": "Mtb", "assay_type": "cell-based, Mycobacterium tuberculosis"}, "[3]": {"test_system": "methicillin-sensitive S. aureus", "test": "Antimicrobial spectrum MIC90, MSSA", "assay_type": "cell-based", "conditions": "Staphylococcus aureus, 24 h"}, "Mtb strain H37Rv": {"test_system": "Mtb strain H37Rv", "test": "microbe, parasite or virus in culture", "assay_type": "cell-based, Mycobacterium tuberculosis", "conditions": "for MBC: Mycobacterium tuberculosis, H37RV"}, "BlaC": {"biological_target": "T1, BlaC (Mycobacterium tuberculosis, UniProt P9WKD3)", "T1 sequence (P9WKD3 35-307)": "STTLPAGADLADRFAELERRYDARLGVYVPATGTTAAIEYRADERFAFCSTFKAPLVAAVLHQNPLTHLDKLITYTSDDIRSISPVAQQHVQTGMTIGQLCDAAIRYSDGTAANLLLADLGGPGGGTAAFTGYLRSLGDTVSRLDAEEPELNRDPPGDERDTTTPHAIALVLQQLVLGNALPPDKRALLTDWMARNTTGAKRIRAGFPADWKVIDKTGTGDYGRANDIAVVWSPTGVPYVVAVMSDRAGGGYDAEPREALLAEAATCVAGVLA", "assay_type": "biochemical", "conditions": "100 μM compound, 1 μM BlaC, 10 min"}, "Mtb [4]": {"test_system": "Mtb", "conditions": "14-day exposure of hypoxic Mtb, plus clavulanate; cited from earlier work"}, "[5]": {"test_system": "luxAB (luciferase) containing strain of Mtb H37Rv", "assay_type": "cell-based, Mycobacterium tuberculosis", "conditions": "hypoxic conditions, control"}},
  "note": "Where two headings read alike, the source gives them in different places.",
  "data": [
    {"smiles": "O=C(O)CSc1cccc[n+]1[O-]", "note": "[Compound 10, 2-(carboxymethylthio)pyridine-N-oxide]", "values": [
      {"measurement": "PYR release in cell-free medium", "setting": "[1]; Fe3+-PYR complex, absorbance at 600 nm", "value": "not released"}
    ]},
    {"smiles": "[O-][n+]1ccccc1S", "note": "[PYR, pyrithione]", "values": [
      {"measurement": "reduction of CFU of R Mtb", "setting": "Mtb [2]", "value": "> 5 orders of magnitude"},
      {"measurement": "time to reduce CFU of R Mtb by >5 orders of magnitude", "setting": "Mtb [2]", "value": "≤ 24", "unit": "h"},
      {"measurement": "stability of free PYR in the medium used for NR conditions", "setting": "[1]; NR medium", "value": "largely disappeared over 48 h"},
      {"measurement": "stability of free PYR in the medium used for R conditions", "setting": "[1]; R medium", "value": "at least 24 h"},
      {"measurement": "MIC90", "setting": "[3]", "value": 25, "unit": "µM"},
      {"measurement": "potency relative to cephalosporin 1a", "setting": "Mtb strain H37Rv", "value": "equipotent on a molar basis"},
      {"measurement": "MBC", "setting": "Mtb strain H37Rv; read-out: MBC NR CARA", "value": 1.25, "unit": "µM"},
      {"measurement": "MBC", "setting": "Mtb strain H37Rv; read-out: MBC NR CARA + 25 μM Clav", "value": 1.25, "unit": "µM"},
      {"measurement": "MBC", "setting": "Mtb strain H37Rv; read-out: MBC R CARA", "value": 1.25, "unit": "µM"},
      {"measurement": "MBC", "setting": "Mtb strain H37Rv; read-out: MBC R CARA + 25 μM Clav", "value": 1.25, "unit": "µM"}
    ]},
    {"smiles": "CC(=O)OCC1=C(C(=O)O)N2C(=O)[C@@H](NC(=O)Cc3cccs3)[C@H]2SC1", "note": "[cephalothin]", "values": [
      {"measurement": "UV-visible absorption spectrum after incubation with BlaC", "setting": "BlaC", "value": "did not change"}
    ]},
    {"smiles": "C[C@@H](O)[C@H]1C(=O)N2C(C(=O)O)=C(S[C@@H]3CN[C@H](C(=O)N(C)C)C3)[C@H](C)[C@H]12", "note": "[meropenem]", "values": [
      {"measurement": "reduction in colony-forming units (CFUs)", "setting": "Mtb [4]", "value": "ca. 1 order of magnitude"}
    ]},
    {"smiles": "CO[C@H]1/C=C/O[C@@]2(C)Oc3c(C)c(O)c4c(O)c(c(/C=N/N5CCN(C)CC5)c(O)c4c3C2=O)NC(=O)/C(C)=C\\C=C\\[C@H](C)[C@H](O)[C@@H](C)[C@@H](O)[C@@H](C)[C@H](OC(C)=O)[C@@H]1C", "note": "[rifampicin]", "values": [
      {"measurement": "activity in LORA", "setting": "[5]", "value": "lost activity"}
    ]}
  ]
}
